Reference: ChEMBL document CHEMBL2169773, “Modified acidic nonsteroidal anti-inflammatory drugs as dual inhibitors of mPGES-1 and 5-LOX” (J Med Chem, 2012)
The source made the active and inactive calls. The rule behind the calls is not given here.

Experiments:
[1] = molecular target: T1, Polyunsaturated fatty acid 5-lipoxygenase (Homo sapiens) (UniProt P09917); test: Inhibition of 5-lipoxygenase in A23187-stimulated human neutrophils assessed as remaining activity measuring enzyme product formation at 10 uM by RP-HPLC analysis relative to vehicle-treated control
T1 sequence (whole entry): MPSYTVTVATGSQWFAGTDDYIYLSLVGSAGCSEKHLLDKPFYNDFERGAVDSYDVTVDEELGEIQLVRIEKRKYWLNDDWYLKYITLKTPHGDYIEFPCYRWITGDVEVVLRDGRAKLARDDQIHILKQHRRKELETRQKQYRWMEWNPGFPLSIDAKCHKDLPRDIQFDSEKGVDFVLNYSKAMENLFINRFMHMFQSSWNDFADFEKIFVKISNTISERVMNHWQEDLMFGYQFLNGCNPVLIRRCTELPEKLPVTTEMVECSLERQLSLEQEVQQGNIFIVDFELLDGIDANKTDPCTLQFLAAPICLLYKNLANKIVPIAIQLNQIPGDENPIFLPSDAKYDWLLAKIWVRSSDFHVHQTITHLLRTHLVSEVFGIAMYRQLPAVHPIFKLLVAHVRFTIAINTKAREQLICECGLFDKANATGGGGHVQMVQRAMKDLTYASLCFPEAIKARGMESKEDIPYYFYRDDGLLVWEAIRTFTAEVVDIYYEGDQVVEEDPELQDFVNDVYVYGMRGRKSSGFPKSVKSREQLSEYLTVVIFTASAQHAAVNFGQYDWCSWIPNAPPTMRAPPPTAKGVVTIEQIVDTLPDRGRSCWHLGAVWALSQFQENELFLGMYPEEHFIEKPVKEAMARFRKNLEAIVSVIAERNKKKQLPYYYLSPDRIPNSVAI
Procedure, shortened: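 Human neutrophils (whole cells) stimulated with A23187 and 20 μM exogenous arachidonic acid; test compounds at 10 μM. Activity expressed as % remaining versus vehicle control; BWA4C as reference inhibitor; mean with SE, n = 3−5.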

Prostaglandin E synthase = molecular target: T2, Prostaglandin E synthase (Homo sapiens, UniProt O14684); test: Inhibition of mPGES-1 in human IL-1beta-stimulated A549 cell microsomes assessed as inhibition of PGE2 formation from PGH2 after 15 mins by RP-HPLC analysis; parameters: species or system Microsome
T2 sequence (O14684 whole entry): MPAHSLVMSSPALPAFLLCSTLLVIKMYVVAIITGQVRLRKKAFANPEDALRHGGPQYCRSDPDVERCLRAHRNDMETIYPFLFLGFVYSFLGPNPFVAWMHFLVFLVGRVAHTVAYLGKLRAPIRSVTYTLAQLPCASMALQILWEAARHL

[2] = molecular target: T3, Polyunsaturated fatty acid 5-lipoxygenase (Homo sapiens, UniProt P09917); test: Inhibition of 5-lipoxygenase in A23187-stimulated human neutrophils assessed as inhibition of enzyme product formation by RP-HPLC analysis
T3 sequence (P09917 whole entry): T1 sequence (whole entry)
Procedure, shortened: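 Whole-cell assay in human neutrophils stimulated with A23187 plus 20 μM exogenous arachidonic acid as substrate; BWA4C as reference inhibitor. IC50 calculated for selected compounds; mean with SE, n = 3−5.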

[3] = molecular target: T4, Prostaglandin G/H synthase 1 (Ovis aries) (UniProt P05979); test: Inhibition of ovine COX1 assessed as inhibition of 12-HHT formation preincubated at 10 uM for 5 mins before arachidonic acid addition by HPLC analysis
T4 sequence (whole entry): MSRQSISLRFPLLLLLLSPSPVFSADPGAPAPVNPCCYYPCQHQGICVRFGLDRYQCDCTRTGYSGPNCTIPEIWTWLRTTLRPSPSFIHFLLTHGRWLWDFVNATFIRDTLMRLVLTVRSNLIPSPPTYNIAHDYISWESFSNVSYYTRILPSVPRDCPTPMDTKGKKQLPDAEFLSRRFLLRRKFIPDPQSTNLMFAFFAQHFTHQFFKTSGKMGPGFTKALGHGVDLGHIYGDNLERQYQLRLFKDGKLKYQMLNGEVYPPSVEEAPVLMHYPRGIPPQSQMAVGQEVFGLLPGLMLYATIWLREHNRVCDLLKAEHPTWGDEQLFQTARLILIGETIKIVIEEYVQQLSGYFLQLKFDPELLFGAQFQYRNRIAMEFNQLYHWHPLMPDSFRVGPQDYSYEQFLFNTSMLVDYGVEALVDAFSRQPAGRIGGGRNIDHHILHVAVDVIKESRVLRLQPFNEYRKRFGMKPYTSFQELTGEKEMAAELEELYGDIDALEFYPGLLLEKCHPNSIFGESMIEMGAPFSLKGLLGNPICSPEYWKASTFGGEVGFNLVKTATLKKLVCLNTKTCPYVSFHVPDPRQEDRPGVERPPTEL

[4] = molecular target: T5, Prostaglandin E synthase (Homo sapiens) (UniProt O14684); test: Inhibition of mPGES-1 in human IL-1beta-stimulated A549 cell microsomes assessed as remaining activity measuring PGE2 formation from PGH2 at 10 uM after 15 mins by RP-HPLC analysis; settings: Microsome
T5 sequence (whole entry): T2 sequence (O14684 whole entry)
Procedure, shortened: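 Cell-free assay with microsomes from human A549 cells; PGE2 generation from 20 μM PGH2 substrate; compounds tested at 10 μM. Result given as % PGE2 formation remaining versus vehicle control; MK-886 reference; mean with SE, n = 3−5.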

[5] = molecular target: T4, Prostaglandin G/H synthase 1 (Ovis aries); test: Inhibition of ovine COX1 assessed as inhibition of 12-HHT formation measuring remaining activity preincubated at 10 uM for 5 mins before arachidonic acid addition by HPLC analysis
Procedure, shortened: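 Isolated ovine COX-1 in a cell-free assay, 5 μM arachidonic acid as substrate; compounds at fixed 10 μM. 12-HHT formation expressed as % activity versus vehicle control; mean with SE, n = 3.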

Row | Activity [1] | IC50 (Prostaglandin E synthase; read-out: IC50) | IC50 ([2]; read-out: IC50) | inhibition [3] | IC50 [2] | Activity [4] | Activity [5] | IC50 (Prostaglandin E synthase; a549) | SMILES
1 | 59.7% | 45 µM | – | – | – | – | – | – | O=C(O)Cc1cn(-c2ccccc2)nc1-c1ccc(Cl)cc1 [LONAZOLAC CALCIUM]
2 | – | 1.75 µM | 1.7 µM | inactive | – | – | – | – | Cc1ccc(S(=O)(=O)NC(=O)Cc2c(C)n(Cc3ccc(Cl)cc3)c3ccc(Br)cc23)cc1
3 | – | – | – | – | Not Active | 81.2% | – | – | CC(C)Cc1ccc(C(C)C(=O)O)cc1 (stereo not drawn) [IBUPROFEN]
4 | 67.7% | – | – | inactive | – | 78.6% | – | – | Cc1ccc(S(=O)(=O)NC(=O)C(C)c2ccc(CC(C)C)cc2)cc1 (stereo not drawn)
5 | – | 1.7 µM | 3.5 µM | inactive | – | – | 99.1% | – | Cc1ccc(S(=O)(=O)NC(=O)Cc2cn(-c3ccccc3)nc2-c2ccc(-c3ccccc3)cc2)cc1
6 | 64.9% | – | – | inactive | – | 73.6% | – | – | COc1ccc2c(c1)c(CC(=O)NS(C)(=O)=O)c(C)n2C(=O)c1ccc(Cl)cc1
7 | – | 2.5 µM | 0.9 µM | inactive | – | – | – | – | Cc1c(CC(=O)O)c2cc(C#Cc3ccccc3)ccc2n1Cc1ccc(Cl)cc1
8 | – | 3.4 µM | 2.5 µM | inactive | – | – | – | – | Cc1ccc(S(=O)(=O)NC(=O)Cc2cn(-c3ccccc3)nc2-c2ccc(Cl)cc2)cc1
9 | – | – | – | inactive | – | 86.1% | – | – | CCOC(=O)Cc1c(C)n(Cc2ccc(Cl)cc2)c2ccc(C#Cc3ccccc3)cc12
10 | – | 0.2 µM | 1.6 µM | inactive | – | – | – | – | O=C(Cc1cn(-c2ccccc2)nc1-c1ccc(C#Cc2ccccc2)cc1)NS(=O)(=O)c1ccc(Cl)cc1
11 | 90.7% | – | – | inactive | – | 78.6% | – | – | CC(C(=O)NS(C)(=O)=O)c1cccc(C(=O)c2ccccc2)c1 (stereo not drawn)
12 | – | 0.8 µM | 2.3 µM | inactive | – | – | – | – | O=C(Cc1cn(-c2ccccc2)nc1-c1ccc(C#Cc2cccc(Cl)c2)cc1)NS(=O)(=O)c1ccc(Cl)cc1
13 | – | 2.8 µM | 1.5 µM | inactive | – | – | 83.1% | – | Cc1ccc(S(=O)(=O)NC(=O)Cc2c(C)n(Cc3ccc(Cl)cc3)c3ccc(C#Cc4ccccc4)cc23)cc1
14 | – | – | – | – | Not Active | – | – | – | CC(C(=O)O)c1cccc(C(=O)c2ccccc2)c1 (stereo not drawn) [KETOPROFEN]
15 | – | 6.4 µM | 2.9 µM | inactive | – | – | 89.4% | – | COc1ccc2c(c1)c(CC(=O)NS(=O)(=O)c1ccc(C)cc1)c(C)n2C(=O)c1ccc(Cl)cc1
16 | – | 0.18 µM | 3.9 µM | inactive | – | – | – | – | O=C(O)Cc1cn(-c2ccccc2)nc1-c1ccc(C#Cc2cccc(Cl)c2)cc1
17 | – | 0.4 µM | 5 µM | inactive | – | – | – | – | O=C(O)Cc1cn(-c2ccccc2)nc1-c1ccc(C#Cc2ccccc2)cc1
18 | – | 2.3 µM | 2.9 µM | inactive | – | – | – | – | O=C(Cc1cn(-c2ccccc2)nc1-c1ccc(Cl)cc1)NS(=O)(=O)c1ccc(Cl)cc1
19 | 72.1% | – | – | inactive | – | 98% | – | – | CS(=O)(=O)NC(=O)Cc1cn(-c2ccccc2)nc1-c1ccc(Cl)cc1
20 | 78.9% | – | – | inactive | – | 76.3% | – | – | Cc1ccc(S(=O)(=O)NC(=O)C(C)c2cccc(C(=O)c3ccccc3)c2)cc1 (stereo not drawn)
21 | – | – | – | inactive | Not Active | 72.8% | – | – | COc1ccc2cc(C(C)C(=O)NS(=O)(=O)c3ccc(C)cc3)ccc2c1 (stereo not drawn)
22 | – | – | – | – | Not Active | – | – | Not Active | COc1ccc2cc([C@H](C)C(=O)O)ccc2c1 [NAPROXEN]
23 | 91.2% | – | – | inactive | – | 67.9% | – | – | CC(C)Cc1ccc(C(C)C(=O)NS(C)(=O)=O)cc1 (stereo not drawn)
24 | – | – | – | inactive | Not Active | 92.5% | – | – | COc1ccc2cc(C(C)C(=O)NS(C)(=O)=O)ccc2c1 (stereo not drawn)
25 | – | – | – | inactive | – | 68.7% | – | – | COc1ccc2c(c1)c(C(=O)NCc1ccc(S(C)(=O)=O)cc1)c(C)n2C(=O)c1ccc(Cl)cc1
26 | – | 5.9 µM | 6.8 µM | inactive | – | – | – | – | O=C(Cc1cn(-c2ccccc2)nc1-c1ccc(Cl)cc1)NS(=O)(=O)c1ccccc1
27 | – | 40.6 µM | – | – | Not Active | – | 23.3% | – | COc1ccc2c(c1)c(CC(=O)O)c(C)n2C(=O)c1ccc(Cl)cc1 [INDOMETHACIN]
28 | – | 0.35 µM | 4.7 µM | inactive | – | – | 70.1% | – | O=C(Cc1cn(-c2ccccc2)nc1-c1ccc(C#Cc2ccc(Cl)cc2)cc1)NS(=O)(=O)c1ccc(Cl)cc1
29 | – | 0.16 µM | 3.7 µM | inactive | – | – | 77.8% | – | O=C(O)Cc1cn(-c2ccccc2)nc1-c1ccc(C#Cc2ccc(Cl)cc2)cc1
30 | – | 1.8 µM | 2 µM | inactive | – | – | – | – | Cc1c(CC(=O)NS(=O)(=O)c2ccc(Cl)cc2)c2cc(C#Cc3ccccc3)ccc2n1Cc1ccc(Cl)cc1
